From ChEMBL document CHEMBL4251706, “Elimination of HIV-1 Latently Infected Cells by Gnidimacrin and a Selective HDAC Inhibitor” (ACS Med Chem Lett, 2018)
Calls of active or inactive are those of the source. The rule behind the calls is not given here.

Legend:
[1] = tested on: Human immunodeficiency virus 1; assay: Reactivation of latent HIV1 infected in human U1 cells assessed as increase in p24 production after 48 hrs by ELISA; type: functional, organism-based; details: Human immunodeficiency virus 1, U1, 48 h; read-out: EC50
[2] = tested on: Human immunodeficiency virus 1; assay: Reactivation of latent HIV1 infected in human J-Lat A2 cells assessed as increase in GFP positive cells at 1 uM after 72 hrs by flow cytometric analysis; type: functional, organism-based
Outline: (§1)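 J-Lat (A2) cells, 1x10^6 cells/well, incubated with the test agent at 37 °C for 72 h. GFP-expressing cells and percent viable cells measured by flow cytometry. Two independent experiments.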

[3] = tested on: Human immunodeficiency virus 1; assay: Reactivation of latent HIV1 infected in human U1 cells/uninfected U937 cell mixture assessed as increase in p24 production at 0.57 uM supplemented with fresh medium containing compound every 3 days for 18 days and subsequent dosing at day 18 post dose measured on day 21 by ELISA
[4] = Cytotoxicity against human J-Lat (A2) cells assessed as effect on cell viability at 1 uM after 72 hrs by flow cytometric analysis; type: cell-based; outline: as §1
[5] = tested on: Human immunodeficiency virus 1; assay: (§2) Reactivation of latent HIV1 infected in human U1 cells/uninfected U937 cell mixture assessed as reduction in proviral DNA level at 0.57 uM supplemented with fresh medium containing compound every 3 days for 18 days measured post last dose by PCR analysis; type: functional, organism-based
Outline: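 U1/U937 (1:4) cultures treated for 18 days with T20 present and refed with compound every 3 days. HIV-1 pol DNA (200 bp) amplified by PCR for 30 cycles, with B2M (779 bp, 25 cycles) as internal control. Products run on 2% agarose gels and densitometry expressed as the treated/DMSO ratio.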

[6] = tested on: Human immunodeficiency virus 1; assay: Reactivation of latent HIV1 infected in human U1 cells assessed as increase in p24 production after 48 hrs by ELISA relative to vorinostat; type: functional
Outline: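 U1 cells at 2x10^5 cells/ml incubated with a range of concentrations at 37 °C for 48 h. Supernatant p24 measured by HIV p24 ELISA. EC50 ± SD derived from 3 independent experiments.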

[7] = Cytotoxicity against human Jurkat cells assessed as reduction in cell viability after 72 hrs by CellTiter-Glo luminescent cell viability assay; type: cell-based
[8] = Cytotoxicity against human U937 cells assessed as reduction in cell viability after 48 hrs by CellTiter-Glo luminescent cell viability assay; type: cell-based, U-937
Outline: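 U937 cells (HIV-1-negative parental line of U1) at 2x10^5 cells/ml exposed to a range of concentrations for 48 h at 37 °C. Viability read by CellTiter-Glo luminescence. CC50 ± SD derived from 3 independent experiments.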

[9] = Selectivity index, ratio of CC50 for human U937 cells to EC50 for reactivation of latent HIV1 infected in human U1 cells; details: U937 cells (CC50) and latent HIV-1 infected U1 cells (EC50)
PBMC [10] = assay: Induction of T-cell activation in human PBMC assessed as increase in CD69 expression at 3 nM measured after 1 day in presence of HDAC inhibitor vorinostat by flow cytometric method; type: cell-based; details: 24 h, 0.003 µM
[11] = tested on: Human immunodeficiency virus 1; assay: as §2, with “Synergistic reactivation” for “Reactivation”, “26 pM” for “0.57 uM”, “dose in presence of HDAC inhibitor TPyB” for “dose”, “analysis relative to control” for “analysis”; type: functional
Outline: (§3)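 Cells from the 18-day U1/U937 (1:4) co-culture with LRA(s) or DMSO plus T20 were tested for proviral DNA by PCR of HIV-1 pol (200 bp, 30 cycles), with B2M (779 bp, 25 cycles) as internal control. Products run on 2% agarose and quantified by densitometry; values are ratios of treated to DMSO.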

PBMC [12] = assay: Induction of T-cell activation in human PBMC assessed as increase in CD69 expression at 3 nM measured after 1 day in presence of HDAC inhibitor TPyB by flow cytometric method; type: cell-based; details: 24 h, 0.003 µM
[13] = tested on: Human immunodeficiency virus 1; assay: Ratio of EC50 for reactivation of latent HIV1 infected in human U1 cells to EC50 for synergistic reactivation of latent HIV1 infected in human U1 cells in presence of HDAC inhibitor TPB; type: functional
[14] = tested on: Human immunodeficiency virus 1; assay: Synergistic reactivation of latent HIV1 infected in human PBMC assessed as reduction in HIV1 DNA at 20 pM after 6 days in presence of HDAC inhibitor TPB by SYBR green dye based RT-PCR analysis relative to control; type: functional
[15] = tested on: Human immunodeficiency virus 1; assay: Reactivation of latent HIV1 infected in human J-Lat A2 cells assessed as increase in GFP positive cells at 80 pM after 72 hrs by flow cytometric analysis relative to control; type: functional
Outline: (§4)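 J-Lat (A2) cells express GFP on latent HIV-1 activation; 1x10^6 cells/well incubated with LRA(s), alone or in pairs (HDAC inhibitor TPB 0.3 µM or TPyB 1.0 µM), at 37 °C for 72 h; GFP+ cell frequency by flow cytometry; two independent experiments, one-tailed t-test.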

[16] = tested on: Human immunodeficiency virus 1; assay: (§5) Reactivation of latent HIV1 infected in human U1 cells/uninfected U937 cell mixture assessed as increase in p24 production at 26 pM supplemented with fresh medium containing compound every 3 days for 18 days and subsequent dosing at 129 pM at day 18 post dose measured on day 21 by ELISA; type: functional, organism-based
Outline: (§6)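 U1 and U937 cells mixed 1:4 (1x10^5 cells/ml) with LRA(s) (GM 26 pM, TPyB 0.57 µM) or DMSO, plus T20 1 µg/ml, for 18 days. p24 in supernatant read by ELISA every 3 days, after which medium with compound was renewed and cells reset to 1x10^5/ml. At day 18, part of the cells got GM 129 pM for 72 h and were read on day 21.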

PBMC [17] = assay: Induction of IFNgamma1 production in human PBMC at 2000 pM after 2 days in presence of 3 uM HDAC inhibitor TPB by ELISA (reference value: 26 pg/ml); type: cell-based; details: 48 h, 0.002 µM
PBMC [18] = assay: Induction of IFNgamma1 production in human PBMC at 2000 pM after 2 days in presence of 1 uM HDAC inhibitor TPB by ELISA (reference value: 27 pg/ml); type: cell-based; details: 48 h, 0.002 µM
[19] = tested on: Human immunodeficiency virus 1; assay: as §5, with “Synergistic reactivation” for “Reactivation”, “21 in presence of HDAC inhibitor TPyB” for “21”; type: functional, organism-based; outline: as §6
PBMC [20] = assay: Induction of IFNgamma1 production in human PBMC at 20 pM after 2 days in presence of 0.3 uM HDAC inhibitor SAHA by ELISA (reference value: 25 pg/ml); type: cell-based; details: 48 h
[21] = tested on: Human immunodeficiency virus 1; assay: Synergistic reactivation of latent HIV1 infected in human U1 cells/uninfected U937 cell mixture assessed as increase in p24 production at 26 pM supplemented with fresh medium containing compound every 3 days for 18 days measured at day 6 post dose in presence of HDAC inhibitor TPyB by ELISA; type: functional, organism-based; outline: as §6
[22] = tested on: Human immunodeficiency virus 1; assay: Reactivation of latent HIV1 infected in human U1 cells/uninfected U937 cell mixture assessed as reduction in proviral DNA level at 26 pM supplemented with fresh medium containing compound every 3 days for 18 days measured post last dose by PCR analysis; type: functional, organism-based; outline: as §3
[23] = tested on: Human immunodeficiency virus 1; assay: Synergistic reactivation of latent HIV1 infected in human J-Lat A2 cells assessed as increase in GFP positive cells after 72 hrs in presence of HDAC inhibitor TPB by flow cytometric analysis relative to control; type: functional; outline: as §4
[24] = Cytotoxicity against human J-Lat (A2) cells assessed as effect on cell viability at 80 pM after 72 hrs by flow cytometric analysis; type: cell-based
Outline: (§7)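 J-Lat (A2) cells, 1x10^6 cells/well, exposed to LRA(s) at 37 °C for 72 h; percent viable cells read by flow cytometry, two independent experiments.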

[25] = tested on: Human immunodeficiency virus 1; assay: Reactivation of latent HIV1 infected in human U1 cells/uninfected U937 cell mixture assessed as increase in p24 production at 26 pM supplemented with fresh medium containing compound every 3 days for 18 days measured at day 9 post dose by ELISA; type: functional, organism-based; outline: as §6
PBMC [26] = assay: Induction of IFNgamma1 production in human PBMC at 20 pM after 2 days in presence of 1 uM HDAC inhibitor TPB by ELISA (reference value: 27 pg/ml); type: cell-based; details: 48 h
[27] = tested on: Human immunodeficiency virus 1; assay: Synergistic reactivation of latent HIV1 infected in human PBMC assessed as reduction in frequency of HIV1 latently infected CD4+ cells at 20 pM preincubated for 6 days followed by PHA-stimulation measured after 48 hrs in presence of HDAC inhibitor TPB by ELISA; type: functional
PBMC [28] = assay: Induction of IFNgamma1 production in human PBMC at 2000 pM after 2 days in presence of 0.3 uM HDAC inhibitor SAHA by ELISA (reference value: 25 pg/ml); type: cell-based; details: 48 h, 0.002 µM
[29] = tested on: Human immunodeficiency virus 1; assay: Synergistic reactivation of latent HIV1 infected in human U1 cells assessed as increase in p24 production after 48 hrs in presence of HDAC inhibitor TPB by ELISA; type: functional, organism-based; details: Human immunodeficiency virus 1, U1, 48 h
PBMC [30] = assay: Induction of IFNgamma1 production in human PBMC at 2000 pM after 2 days by ELISA (reference value: 29 pg/ml); type: cell-based; details: 48 h, 0.002 µM
PBMC [31] = assay: Induction of IFNgamma1 production in human PBMC at 20 pM after 2 days in presence of 3 uM HDAC inhibitor TPB by ELISA (reference value: 26 pg/ml); type: cell-based; details: 48 h
[32] = tested on: Human immunodeficiency virus 1; assay: Synergistic reactivation of latent HIV1 infected in human U1 cells assessed as increase in p24 production after 48 hrs in presenc of HDAC inhibitor TPB by ELISA relative to vorinostat; type: functional
[33] = tested on: Human immunodeficiency virus 1; assay: Reactivation of latent HIV1 infected in human U1 cells/uninfected U937 cell mixture assessed as p24 level at 26 pM supplemented with fresh medium containing compound every 3 days for 18 days measured at day 18 post dose by ELISA; type: functional; outline: as §6
PBMC [34] = assay: Induction of IFNgamma1 production in human PBMC at 20 pM after 2 days by ELISA (reference value: 29 pg/ml); type: cell-based; details: 48 h
[35] = tested on: Human immunodeficiency virus 1; assay: Synergistic reactivation of latent HIV1 infected in human U1 cells/uninfected U937 cell mixture assessed as p24 level at 26 pM supplemented with fresh medium containing compound every 3 days for 18 days measured at day 6 post dose in presence of HDAC inhibitor TPyB by ELISA; type: functional; outline: as §6
[36] = Cytotoxicity against human J-Lat (A2) cells assessed as effect on cell viability at 0.5 nM after 72 hrs by flow cytometric analysis; type: cell-based; details: 0.0005 µM; outline: as §7
[37] = tested on: Human immunodeficiency virus 1; assay: Reactivation of latent HIV1 infected in human J-Lat A2 cells assessed as increase in GFP positive cells at 0.5 nM after 72 hrs by flow cytometric analysis; type: functional, organism-based; outline: as §4

## CC(=O)Nc1ccc(C(=O)Nc2nc(-c3cccs3)ccc2N)cc1
[1]
  EC50: 5700 nM
[2]
  Activity: Active
[3]
  Activity: Active
[4]
  Activity: Non-Toxic
[5]
  Activity: Active
[6]
  fold change (FC): 1.3
[7]
  CC50 at 72 h: 44300 nM
[8]
  CC50 at 48 h: 47300 nM
[9]
  selectivity ratio: 8.2

## C=C(C)[C@@]12C[C@@H](COC(=O)c3ccccc3)[C@@]34OC5(O[C@@H]1[C@@H]3[C@@H]1O[C@]1(CO)[C@@H](O)[C@@]1(O)[C@H]4[C@H]([C@H](C)[C@@H]1OC(=O)c1ccccc1)[C@H](C)CCCCCC[C@H]5O)O2 [GNIDIMACRIN]
PBMC [10]
  Activity: Toxic
[11]
  fold change (FC): 10
PBMC [12]
  Activity: Toxic
[1]
  EC50: 0.018 nM
[13]
  Ratio EC50: >3
[14]
  fold change (FC): 1.8
[15]
  Activity: >5%
[16]
  Activity: inactive
PBMC [17]
  Activity: 42 pg/mL
PBMC [18]
  Activity: 47 pg/mL
[19]
  Activity: inactive
PBMC [20]
  Activity: 30 pg/mL
[21]
  Activity: Active
[22]
  Activity: Active
[23]
  Activity: 21%
[24]
  Activity: Non-Toxic
[25]
  Activity: Active
PBMC [26]
  Activity: 34 pg/mL
[6]
  fold change (FC): 12.3
[27]
  fold change (FC): >3
PBMC [28]
  Activity: 39 pg/mL
[29]
  EC50: 0.0056 nM
[7]
  CC50 at 72 h: 5300 nM
PBMC [30]
  Activity: 164 pg/mL
PBMC [31]
  Activity: 32 pg/mL
[8]
  CC50 at 48 h: 4200 to 4800 nM
[9]
  selectivity ratio: 260000 to 750000
[32]
  fold change (FC): 13.8
[33]
  Activity: 49 pg/mL
PBMC [34]
  Activity: 35 pg/mL
[35]
  Activity: 12 pg/mL

## C/C=C(/C)C(=O)O[C@H]1C(C)=C[C@]23C(=O)[C@@H](C=C(CO)[C@@H](O)[C@]12O)[C@H]1[C@@H](C[C@H]3C)C1(C)C [INGENOL MEBUTATE]
[1]
  EC50: 4.8 nM
[36]
  Activity: Non-Toxic
[37]
  Activity: Active
[6]
  fold change (FC): 9.7
[8]
  CC50 at 48 h: > 200 nM
[9]
  selectivity ratio: > 42

## C/C=C1\NC(=O)[C@H]2CSSCC/C=C/[C@H](CC(=O)N[C@H](C(C)C)C(=O)N2)OC(=O)[C@H](C(C)C)NC1=O [ROMIDEPSIN]
[8]
  CC50 at 48 h: 0.73 nM
[9]
  selectivity ratio: 0.66

## O=C(CCCCCCC(=O)Nc1ccccc1)NO [VORINOSTAT]
[8]
  CC50 at 48 h: 780 nM
